Each block holds one compound with its values, some of them ahead of it.
Key:
[1] = molecular target: T1, Broad substrate specificity ATP-binding cassette transporter ABCG2 (Homo sapiens, UniProt Q9UNQ0); assay: Inhibition of BCRP (unknown origin) expressed in MDCK cells assessed as increase in Hoechst 33342 accumulation incubated for 30 mins by Hoechst 33342 dye based fluorescence assay; assay type: cell-based
T1 sequence (Q9UNQ0 whole entry): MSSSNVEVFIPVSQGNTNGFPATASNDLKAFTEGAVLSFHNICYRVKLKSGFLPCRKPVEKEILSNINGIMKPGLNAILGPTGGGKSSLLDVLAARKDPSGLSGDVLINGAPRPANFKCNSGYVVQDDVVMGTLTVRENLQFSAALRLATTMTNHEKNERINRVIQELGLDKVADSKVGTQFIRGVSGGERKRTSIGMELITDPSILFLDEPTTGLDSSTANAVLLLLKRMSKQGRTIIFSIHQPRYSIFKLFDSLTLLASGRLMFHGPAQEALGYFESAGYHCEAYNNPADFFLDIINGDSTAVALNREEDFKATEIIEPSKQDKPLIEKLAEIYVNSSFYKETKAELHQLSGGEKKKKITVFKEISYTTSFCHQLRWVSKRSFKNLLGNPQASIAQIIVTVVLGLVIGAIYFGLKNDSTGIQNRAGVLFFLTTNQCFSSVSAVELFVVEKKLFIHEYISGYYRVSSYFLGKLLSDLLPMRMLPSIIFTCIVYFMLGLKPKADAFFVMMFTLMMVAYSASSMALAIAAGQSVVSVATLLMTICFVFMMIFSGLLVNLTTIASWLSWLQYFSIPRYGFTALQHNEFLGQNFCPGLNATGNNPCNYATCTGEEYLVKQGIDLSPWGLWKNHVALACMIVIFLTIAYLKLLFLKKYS

[2] = molecular target: T1, Broad substrate specificity ATP-binding cassette transporter ABCG2; assay: Inhibition of BCRP (unknown origin)
How it was run: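 Pheophorbide A accumulation in MDCK II cells transfected with human wild-type BCRP cDNA C-terminally linked to GFP, ~45,000 cells/well. Compound (100 nM–100 µM) preincubated 20 min at 37 °C, 5% CO2. Pheophorbide A stock 5 µM added, then 120 min to steady state. Flow cytometry read-out: FL3 (≥670 nm, 488 nm excitation).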

[3] = molecular target: T2, ATP-dependent translocase ABCB1 (Homo sapiens, UniProt P08183); assay: Inhibition of P-gp (unknown origin) incubated for 30 mins by calcein AM analysis
T2 sequence (P08183 whole entry): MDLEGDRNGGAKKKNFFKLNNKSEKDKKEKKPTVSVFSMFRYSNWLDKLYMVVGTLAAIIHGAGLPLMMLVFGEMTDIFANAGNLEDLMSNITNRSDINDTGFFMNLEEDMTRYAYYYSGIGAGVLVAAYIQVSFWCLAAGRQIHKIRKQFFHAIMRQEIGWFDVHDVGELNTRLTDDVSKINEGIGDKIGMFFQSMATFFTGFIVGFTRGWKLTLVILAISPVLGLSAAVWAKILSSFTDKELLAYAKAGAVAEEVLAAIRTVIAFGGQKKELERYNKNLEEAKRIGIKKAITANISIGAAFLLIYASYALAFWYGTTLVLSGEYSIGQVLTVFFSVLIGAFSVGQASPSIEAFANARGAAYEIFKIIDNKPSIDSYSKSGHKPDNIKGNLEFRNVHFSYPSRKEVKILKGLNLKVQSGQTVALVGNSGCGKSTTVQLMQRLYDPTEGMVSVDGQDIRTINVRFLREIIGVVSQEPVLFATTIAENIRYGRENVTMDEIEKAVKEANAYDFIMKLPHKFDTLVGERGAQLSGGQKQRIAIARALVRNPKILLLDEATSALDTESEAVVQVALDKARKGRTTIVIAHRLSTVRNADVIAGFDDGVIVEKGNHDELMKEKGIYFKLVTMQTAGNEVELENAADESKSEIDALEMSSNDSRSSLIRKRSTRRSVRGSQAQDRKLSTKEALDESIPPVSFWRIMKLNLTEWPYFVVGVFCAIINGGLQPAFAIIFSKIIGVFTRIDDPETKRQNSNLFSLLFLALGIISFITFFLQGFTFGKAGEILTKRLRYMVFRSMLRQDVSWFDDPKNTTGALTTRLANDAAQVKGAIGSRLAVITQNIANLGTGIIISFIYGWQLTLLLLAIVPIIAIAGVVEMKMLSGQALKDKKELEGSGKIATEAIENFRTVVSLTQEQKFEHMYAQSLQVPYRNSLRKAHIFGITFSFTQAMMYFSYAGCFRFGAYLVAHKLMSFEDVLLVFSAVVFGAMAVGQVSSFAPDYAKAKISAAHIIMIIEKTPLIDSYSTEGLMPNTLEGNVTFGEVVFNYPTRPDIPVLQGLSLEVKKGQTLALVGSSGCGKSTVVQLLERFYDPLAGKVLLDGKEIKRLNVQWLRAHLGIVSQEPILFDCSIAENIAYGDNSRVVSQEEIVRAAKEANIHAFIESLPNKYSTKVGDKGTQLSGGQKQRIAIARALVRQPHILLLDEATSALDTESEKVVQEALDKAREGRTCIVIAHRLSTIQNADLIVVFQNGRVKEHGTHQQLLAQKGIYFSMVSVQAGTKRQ
How it was run: (§1)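 A2780/ADR cells (doxorubicin-selected, P-gp overexpressing), about 30,000 per well in Krebs-HEPES buffer pH 7.4, incubated 30 min at 37 °C with compound (100 nM–100 µM added solutions). Calcein AM (3.125 µM solution added) then fluorescence read every 60 s at 37 °C, ex 485/em 520 nm; slope over minutes 5–30 plotted vs log concentration. Cyclosporine A 10 µM = 100% inhibition, buffer = 0%.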

[4] = molecular target: T3, Multidrug resistance-associated protein 1 (Homo sapiens, UniProt P33527); assay: Inhibition of MRP1 in human NCI-H69AR cells incubated for 180 mins in presence of daunorubicin by flow cytometry analysis; assay type: cell-based
T3 sequence (P33527 whole entry): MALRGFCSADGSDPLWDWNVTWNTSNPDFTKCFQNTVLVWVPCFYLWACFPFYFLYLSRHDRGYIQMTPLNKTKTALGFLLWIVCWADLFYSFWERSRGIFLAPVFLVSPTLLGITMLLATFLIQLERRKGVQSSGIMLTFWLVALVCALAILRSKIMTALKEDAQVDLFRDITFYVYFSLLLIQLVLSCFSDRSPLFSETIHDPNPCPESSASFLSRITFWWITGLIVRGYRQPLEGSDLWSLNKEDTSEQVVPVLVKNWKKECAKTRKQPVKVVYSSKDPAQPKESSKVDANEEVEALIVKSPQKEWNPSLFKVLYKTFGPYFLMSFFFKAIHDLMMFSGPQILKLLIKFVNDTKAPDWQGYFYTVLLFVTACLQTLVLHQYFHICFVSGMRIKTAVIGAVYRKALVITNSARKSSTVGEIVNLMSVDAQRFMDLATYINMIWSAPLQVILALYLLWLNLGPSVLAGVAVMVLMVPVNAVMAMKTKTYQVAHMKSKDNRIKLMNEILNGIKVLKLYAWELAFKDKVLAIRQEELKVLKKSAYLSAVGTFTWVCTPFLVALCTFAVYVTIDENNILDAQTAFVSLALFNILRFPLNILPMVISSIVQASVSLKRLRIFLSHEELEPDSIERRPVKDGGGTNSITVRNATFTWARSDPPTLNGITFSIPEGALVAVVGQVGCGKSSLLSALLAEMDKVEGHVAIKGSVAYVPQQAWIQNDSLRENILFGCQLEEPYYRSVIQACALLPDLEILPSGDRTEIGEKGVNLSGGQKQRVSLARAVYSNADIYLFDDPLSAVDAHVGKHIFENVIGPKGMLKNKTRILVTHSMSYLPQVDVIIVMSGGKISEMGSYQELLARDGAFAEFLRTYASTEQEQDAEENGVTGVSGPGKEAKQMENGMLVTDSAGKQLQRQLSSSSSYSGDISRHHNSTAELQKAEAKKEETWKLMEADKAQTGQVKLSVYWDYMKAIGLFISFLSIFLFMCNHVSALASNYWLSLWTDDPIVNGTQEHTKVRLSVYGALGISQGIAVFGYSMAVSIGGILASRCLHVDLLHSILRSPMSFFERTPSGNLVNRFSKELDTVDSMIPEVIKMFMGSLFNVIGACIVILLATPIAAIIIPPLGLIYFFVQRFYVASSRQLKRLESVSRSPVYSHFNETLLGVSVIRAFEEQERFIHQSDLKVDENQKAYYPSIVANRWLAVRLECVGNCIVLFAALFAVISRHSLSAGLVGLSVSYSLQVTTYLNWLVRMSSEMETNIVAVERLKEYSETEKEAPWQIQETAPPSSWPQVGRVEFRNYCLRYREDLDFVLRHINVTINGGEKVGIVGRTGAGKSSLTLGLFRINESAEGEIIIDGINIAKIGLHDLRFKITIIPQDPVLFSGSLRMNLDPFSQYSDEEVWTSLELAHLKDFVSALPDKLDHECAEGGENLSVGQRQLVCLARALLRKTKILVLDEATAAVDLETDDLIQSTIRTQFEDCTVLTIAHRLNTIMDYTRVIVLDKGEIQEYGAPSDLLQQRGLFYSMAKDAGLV
How it was run: (§2)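 H69AR cells (doxorubicin-selected small cell lung cancer, RPMI-1640/20% FBS), about 60,000 per well, preincubated 15 min with compound (100 nM–100 µM added solutions, in unsupplemented medium), then daunorubicin (30 µM solution added); steady state after 180 min, 37 °C, 5% CO2. Cells resuspended; flow cytometry, 488 nm excitation, FL3 (≥670 nm). Reference inhibitor 75 at 10 µM = 100%; Imax relative to it.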

[5] = molecular target: T1, Broad substrate specificity ATP-binding cassette transporter ABCG2; assay: Inhibition of BCRP (unknown origin) expressed in dog MDCK-II cells using pheophorbide A as substrate preincubated for 20 mins followed by substrate addition and measured after 120 mins by flow cytometry analysis; assay type: cell-based
How it was run: (§3)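 MDCK II cells transfected with human wild-type BCRP cDNA C-terminally fused to GFP, grown in DMEM/10% FBS. About 45,000 cells per well preincubated 20 min at 37 °C, 5% CO2 with compound (100 nM–100 µM added solutions), then pheophorbide A (5 µM solution added) for 120 min to steady state. Resuspended; flow cytometry, 488 nm excitation, FL3 (≥670 nm); GFP in FL1. Reference inhibitor 24 at 10 µM = 100%.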

P-gp (ABCB1) [6] = molecular target: T4, P-gp (ABCB1) (Homo sapiens, UniProt P08183); assay: Inhibition of P-gp (unknown origin) at 10 uM incubated for 30 mins by calcein AM analysis relative to control; conditions: probe calcein AM; how it was run: as §1
T4 sequence (P08183 whole entry): as the sequence (P08183 whole entry) above

MRP1 [7] = molecular target: T5, MRP1 (Homo sapiens, UniProt P33527); assay: Inhibition of MRP1 in human NCI-H69AR cells at 10 uM incubated for 180 mins in presence of daunorubicin by flow cytometry analysis relative to control; assay type: cell-based; conditions: probe daunorubicin; how it was run: as §2
T5 sequence (P33527 whole entry): as the sequence (P33527 whole entry) above

BCRP (ABCG2) [8] = molecular target: T6, BCRP (ABCG2) (Homo sapiens, UniProt Q9UNQ0); assay: Inhibition of BCRP (unknown origin) expressed in dog MDCK-II cells at 10 uM using pheophorbide A as substrate preincubated for 20 mins followed by substrate addition and measured after 120 mins by flow cytometry analysis relative to control; assay type: cell-based; conditions: probe pheophorbide A; how it was run: as §3
T6 sequence (Q9UNQ0 whole entry): T1 sequence (Q9UNQ0 whole entry)

P-gp (ABCB1) [9] = molecular target: T4, P-gp (ABCB1); assay: Inhibition of P-gp (unknown origin) expressed in dog MDCK-MDR1cells assessed as maximum inhibition at 10 uM by calcein AM accumulation assay relative to control; assay type: cell-based; conditions: MDCK-MDR1 cells, probe calcein AM
MRP1 [10] = molecular target: T5, MRP1; assay: Inhibition of MRP1 in human NCI-H69AR cells assessed as maximum inhibition at 10 uM incubated for 180 mins in presence of daunorubicin by flow cytometry analysis relative to control; assay type: cell-based; conditions: probe daunorubicin; how it was run: as §2
[11] = molecular target: T2, ATP-dependent translocase ABCB1; assay: Inhibition of P-gp (unknown origin)
[12] = molecular target: T1, Broad substrate specificity ATP-binding cassette transporter ABCG2; assay: Inhibition of BCRP (unknown origin) expressed in MDCK cells assessed as increase in Hoechst 33342 accumulation incubated for 60 mins by Hoechst 33342 dye based fluorescence assay; assay type: cell-based
[13] = molecular target: T3, Multidrug resistance-associated protein 1; assay: Inhibition of MRP1 (unknown origin)
P-gp (ABCB1) [14] = molecular target: T4, P-gp (ABCB1); assay: Inhibition of P-gp (unknown origin) expressed in dog MDCK-MDR1cells assessed as maximum inhibition by calcein AM accumulation assay relative to control; assay type: cell-based; conditions: MDCK-MDR1 cells, probe calcein AM, read-out: Imax
MRP1 [15] = molecular target: T5, MRP1; assay: Inhibition of MRP1 in human NCI-H69AR cells assessed as maximum inhibition incubated for 180 mins in presence of daunorubicin by flow cytometry analysis relative to control; assay type: cell-based; conditions: probe daunorubicin, read-out: Imax; how it was run: as §2
BCRP (ABCG2) [16] = molecular target: T6, BCRP (ABCG2); assay: Inhibition of BCRP (unknown origin) expressed in dog MDCK-II cells assessed as maximum inhibition using pheophorbide A as substrate preincubated for 20 mins followed by substrate addition and measured after 120 mins by flow cytometry analysis relative to control; assay type: cell-based; conditions: probe pheophorbide A, time 140 min, read-out: Imax; how it was run: as §3
[17] = molecular target: T3, Multidrug resistance-associated protein 1; assay: Inhibition of MRP1 (unknown origin) measured for 2 hrs
[18] = molecular target: T3, Multidrug resistance-associated protein 1; assay: Inhibition of human MRP1 expressed in human MDR cells measured for 2 hrs; assay type: cell-based
[19] = Inhibition of cell growth in SN-38 resistant dog MDCK-II-BCRP cells expressing BCRP measured for 72 hrs by MTT assay; assay type: functional; conditions: Canis lupus familiaris
How it was run: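 Reversal assay: resistant lines (A2780/ADR, H69AR, MDCK II BCRP) and parental lines seeded as for MTT assay with modulator solutions of 1, 10 and 100 µM added (final 0.1, 1, 10 µM) and daunorubicin (P-gp, MRP1) or SN-38 (BCRP) at final 10 nM–10 µM. 72 h, MTT read-out; GI50 by variable-slope fit. Resistance factor = resistant/sensitive GI50; potentiation factor = GI50 without/with modulator.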

[20] = Inhibition of SN-38 sensitive dog MDCK-II-BCRP cells expressing BCRP measured for 72 hrs by MTT assay; assay type: functional; conditions: Canis lupus familiaris

SMILES: N#Cc1c2n(c3c(N4CCN(CCc5c[nH]c6ccccc56)CC4)ncnc13)CCCC2
IC50 [2]: 3410 nM
IC50 [3]: 5620 nM
IC50 [4]: 344 nM
IC50 [5]: 3410 nM
inhibition at 0.5 h, 10 µM (P-gp (ABCB1) [6]): > 25%
inhibition at 3 h, 10 µM (MRP1 [7]): 25%
inhibition at 2 h, 10 µM (BCRP (ABCG2) [8]): > 25%

SMILES: COc1ccc(/C=C/C(=O)c2ccccc2NC(=O)c2cnc3ccccc3c2)cc1OC
IC50 [11]: 494 nM
IC50 [12]: 573 nM

SMILES: COc1ccc(C(=O)/C=C/c2ccc(OC)c(OC)c2)c(OC(=O)c2ccccc2OC)c1
IC50 [11]: 2160 nM

SMILES: c1ccc2c(CCN3CCN(c4ncnc5c4[nH]c4ccccc45)CC3)c[nH]c2c1
IC50 [3]: 3500 nM
IC50 [4]: 921 nM
IC50 [5]: 6210 nM
inhibition at 0.5 h, 10 µM (P-gp (ABCB1) [6]): > 25%
inhibition at 3 h, 10 µM (MRP1 [7]): > 25%
inhibition at 2 h, 10 µM (BCRP (ABCG2) [8]): > 25%
inhibition at 10 µM (P-gp (ABCB1) [9]): 30%
inhibition at 3 h, 10 µM (MRP1 [10]): 60%

SMILES: COc1cc(N(C)C(=O)Cc2cccc(-n3c(=O)c4c(C)onc4c4c(Cl)cccc43)c2)cc(OC)c1OC
IC50 [13]: 320 nM
IC50 [11]: 1330 nM

SMILES: COc1cc2c(cc1OC)CN(CCn1c(-c3ccc(N(C)C)cc3)nc3ccc([N+](=O)[O-])cc3c1=O)CC2
IC50 [11]: 600 nM
IC50 [17]: 400 nM

SMILES: N#Cc1c2n(c3c(N4CCN(CCc5ccc(F)c(F)c5)CC4)nc(-c4ccncc4)nc13)CCCC2
IC50 [11]: 105 nM
IC50 [18]: 1310 nM

SMILES: c1ccc2c(c1)[nH]c1c(N3CCN(Cc4ccc5c(c4)OCO5)CC3)ncnc12
IC50 [3]: 3920 nM
IC50 [4]: 717 nM
IC50 [5]: 7930 nM
inhibition at 0.5 h, 10 µM (P-gp (ABCB1) [6]): > 25%
inhibition at 3 h, 10 µM (MRP1 [7]): > 25%
inhibition at 2 h, 10 µM (BCRP (ABCG2) [8]): > 25%
inhibition at 10 µM (P-gp (ABCB1) [9]): 30%
inhibition at 3 h, 10 µM (MRP1 [10]): 60%

SMILES: CCc1c2c(nc3ccc(O)cc13)-c1cc3c(c(=O)n1C2)COC(=O)[C@]3(O)CC [7-ETHYL-10-HYDROXYCAMPTOTHECIN]
GI50 [19]: 1710 nM
GI50 [20]: 86 nM

The remaining lines, values ahead:

IC50 [1]: 1190 nM
SMILES: COc1ccc(Nc2nc(-c3ccccc3)nc3ccccc23)cc1OC

IC50 [3]: 2330 nM
IC50 [4]: 409 nM
IC50 [5]: 1380 nM
inhibition at 0.5 h, 10 µM (P-gp (ABCB1) [6]): > 25%
inhibition at 3 h, 10 µM (MRP1 [7]): > 25%
inhibition at 2 h, 10 µM (BCRP (ABCG2) [8]): > 25%
inhibition at 10 µM (P-gp (ABCB1) [9]): 30%
inhibition at 3 h, 10 µM (MRP1 [10]): 60%
SMILES: c1ccc(C(c2ccccc2)N2CCN(c3ncnc4c3[nH]c3ccccc34)CC2)cc1

IC50 [13]: 790 nM
IC50 [11]: 14000 nM
IC50 [2]: 20400 nM
SMILES: N#Cc1cn(Cc2ccccc2)c2c(NCCCc3ccccc3)ncnc12

IC50 [3]: 1110 nM
IC50 [4]: 405 nM
IC50 [5]: 839 nM
inhibition at 0.5 h, 10 µM (P-gp (ABCB1) [6]): > 25%
inhibition at 3 h, 10 µM (MRP1 [7]): > 25%
inhibition at 2 h, 10 µM (BCRP (ABCG2) [8]): > 25%
inhibition at 3 h, 10 µM (MRP1 [10]): 60%
Emax (P-gp (ABCB1) [14]): 26%
Emax at 3 h (MRP1 [15]): 61%
Emax at 2 h (BCRP (ABCG2) [16]): 28%
SMILES: c1ccc(CCN2CCN(c3ncnc4c3[nH]c3ccccc34)CC2)cc1

IC50 [4]: 169 nM
IC50 [5]: 6060 nM
inhibition at 0.5 h, 10 µM (P-gp (ABCB1) [6]): > 25%
inhibition at 3 h, 10 µM (MRP1 [7]): > 25%
inhibition at 2 h, 10 µM (BCRP (ABCG2) [8]): > 25%
inhibition at 10 µM (P-gp (ABCB1) [9]): 30%
inhibition at 3 h, 10 µM (MRP1 [10]): 60%
SMILES: O=C(c1ccco1)N1CCN(c2ncnc3c2[nH]c2ccccc23)CC1

IC50 [3]: 10700 nM
IC50 [4]: 345 nM
IC50 [5]: 11600 nM
inhibition at 0.5 h, 10 µM (P-gp (ABCB1) [6]): > 25%
inhibition at 3 h, 10 µM (MRP1 [7]): > 25%
inhibition at 2 h, 10 µM (BCRP (ABCG2) [8]): > 25%
inhibition at 10 µM (P-gp (ABCB1) [9]): 30%
inhibition at 3 h, 10 µM (MRP1 [10]): 60%
SMILES: c1ccc(CCN2CCN(c3ncnc4c3[nH]c3ccccc34)CC2)nc1

IC50 [3]: 9490 nM
IC50 [4]: 363 nM
IC50 [5]: 6080 nM
inhibition at 0.5 h, 10 µM (P-gp (ABCB1) [6]): > 25%
inhibition at 3 h, 10 µM (MRP1 [7]): > 25%
inhibition at 2 h, 10 µM (BCRP (ABCG2) [8]): > 25%
inhibition at 10 µM (P-gp (ABCB1) [9]): 30%
inhibition at 3 h, 10 µM (MRP1 [10]): 60%
SMILES: c1ccc(CN2CCN(c3ncnc4c3[nH]c3ccccc34)CC2)cc1
